# Assay outcomes deposited in PubChem by Broad Institute.
# Only a selection was taken, and hits are over-represented in it overall.
# INS-1E ATP HTS – protection of INS-1E cells from cytokine death, primary screen, ATP luminescence, single point; INS-1E cytokine-induced death, 48 h; normalised: neutral wells 0, positive control 100; protection from cytokine-induced ATP loss, % at 10 µM; 0.1% of 20,000 active;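 active = mean replicate protection from cytokine-induced ATP loss at least 50% and at least 75% of replicates each reaching 50%; inconclusive = meets only one of the two criteria, mean or replicate share; inactive = fails both the mean and replicate share criteria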
#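 Test system: INS-1E rat cells | Quantity: 8000 cells per well | Medium: Phenol-red-free RPMI with 5% fetal bovine serum | Reagent: Cytokine cocktail of IFN-γ, TNF-α and IL-1β | Doses: One compound concentration, pin transfer | Timing: 48 h co-treatment, 10 min post-lysis read | Technique: Luminescent ATP assay (CellTiter-Glo)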
# T cruzi HTS – inhibitors of intracellular Trypanosoma cruzi, primary screen, cell-based, plate reader, single point, set 2 | intracellular Trypanosoma cruzi in host cells | activity score (inhibition), % at 5.01 µM | 4.9% of 22,000 active; in the data active = activity score above about 55%; inconclusive = no clear call, values can overlap the other calls;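 note: parasites and compound incubated about four days before reading; 0% = median of neutral control wells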
# A1 apoptosis 2 – A1 inhibitors via caspase activation, primary screen, cell-based, luminescence, HTS, two replicates; MEF A1-2A-BIM cells, caspase-Glo luminescence, 3 h; percent of clofoctol response, DMSO zero; 24,000 tested, under 10 active; caspase activation, % (no concentration beside the values); in the data active = caspase activation above about 5.9%; inconclusive = no clear call, values can overlap the other calls; inactive = below about 2.2%
#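 system = A1-2A-BIM-expressing MEF cells | quantity = 2500 MEF cells/well | dosing = 50 nL compound per well, pinned | schedule = overnight cell settling, then 3 h compound exposure, 37 °C | signal = luminescence from DEVD-luciferin Caspase-Glo reagent, 1:1 in 50 mM HEPES, 1 h RT | read-out = Caspase-3/7 activation, seen as rise in luminescence signal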
# Active calls of the source: *; ? = inconclusive; nt = no result given.
SMILES,INS-1E ATP HTS,T cruzi HTS,A1 apoptosis 2
C=C[C@@H](COC(C)=O)NS(=O)(=O)c1ccc(Br)cc1,nt,nt,0.2
C[C@H](CO)N1C[C@H](C)[C@H](CN(C)S(=O)(=O)c2cccs2)Oc2ncc(C#CCN(C)C)cc2C1=O,nt,1.3,nt
O=C(NO)c1cccc(C(=O)N/N=C/c2ccc(-c3ccccc3)cc2)c1,-3.4,-2.7,nt
O=C(NO)c1cccc(C(=O)N/N=C/c2ccc(O)cc2Br)c1,-6.1,-2.1,-4.1
C[C@@H]1CN([C@H](C)CO)C(=O)c2cccc(NC(=O)Nc3ccccc3)c2O[C@@H]1CN(C)Cc1ccc(C(=O)Nc2ccccc2N)cc1,17.5,70.2*,0.8
C[C@@H]1CCCCO[C@H](CN(C)CC2CCCCC2)[C@@H](C)CN([C@H](C)CO)C(=O)c2cc(NS(=O)(=O)c3ccc(Cl)cc3)ccc2O1,-2.0,27.4,-0.4
O=C(CCCCCCC(=O)Nc1ccccc1O)NN=C1CCCCCCC1,0.6,1.6,-0.1
O=C(N/N=C/c1ccoc1)c1ccccn1,-0.7,-4.5,nt
C[C@H](CO)N1C[C@H](C)[C@@H](CN(C)S(=O)(=O)c2ccc(Oc3ccccc3)cc2)OCc2cnnn2CCCC1=O,nt,72.6*,0.2
C[C@@H]1CN([C@@H](C)CO)C(=O)c2cc(NC(=O)Nc3ccc(C(F)(F)F)cc3)ccc2O[C@H]1CN(C)C(=O)Nc1ccc(C(F)(F)F)cc1,-105.8,74.4*,-0.8
C[C@H]1CCCCO[C@H](CN(C)C(=O)NC2CCCCC2)[C@@H](C)CN([C@@H](C)CO)C(=O)c2cc(NC(=O)Nc3ccc(C(F)(F)F)cc3)ccc2O1,nt,nt,0.1
Cc1ccc(/C=N/NC(=O)c2ccccn2)o1,-2.9,2.0,-4.1
C[C@H](CO)N1C[C@H](C)[C@H](CN(C)S(=O)(=O)c2ccc(Cl)cc2)Oc2c(NC(=O)c3ccc(-c4nccs4)cc3)cccc2C1=O,-37.5,63.4*,-0.5
C[C@@H](O)[C@@H](O)[C@@H](O)C/C=N/NC(=O)CCCCCC(=O)Nc1ccccc1O,-9.1,-20.0,-1.4
NC(=O)COc1ccc(/C=N/NC(=O)CCCCCCC(=O)Nc2ccccc2O)cc1,-2.0,-9.5,-1.2
C[C@@H]1CN([C@H](C)CO)C(=O)Cc2cc(NC(=O)Nc3ccc(F)cc3)ccc2O[C@@H]1CN(C)Cc1ccc(C(=O)Nc2ccccc2N)cc1,-15.4,59.5*,0.1
C[C@H]1CN([C@@H](C)CO)C(=O)Cc2cc(NC(=O)Nc3ccc(C(F)(F)F)cc3)ccc2O[C@H]1CN(C)CC1CCCCC1,-55.7,72.0*,nt
C[C@H](CO)N1C[C@H](C)[C@H](CN(C)C(=O)Nc2ccc(F)cc2)Oc2c(NC(=O)c3ccc(-c4nccs4)cc3)cccc2C1=O,14.3,-12.0,nt
C[C@@H]1CN([C@H](C)CO)C(=O)c2cccc(NC(=O)Nc3ccc4c(c3)OCO4)c2O[C@@H]1CN(C)Cc1ccc(Cl)c(Cl)c1,-20.6,-0.6,nt
C[C@@H]1CCCCO[C@@H](CN(C)Cc2ccc(Cl)c(Cl)c2)[C@@H](C)CN([C@H](C)CO)C(=O)c2cc(NC(=O)Nc3ccc(F)cc3)ccc2O1,-13.8,67.1*,nt
C=CCNC(=O)[C@H]1[C@@H]2C(=O)O[C@@H](c3ccccc3)[C@@H](c3ccccc3)N2[C@@H](c2ccccc2OCCO)[C@]12C(=O)Nc1ccc(C#CCNC(N)=O)cc12,nt,nt,-0.5
C[C@H]1CN([C@@H](C)CO)C(=O)c2cccc(NC(=O)Nc3ccc4c(c3)OCO4)c2O[C@@H]1CN(C)CC1CC1,-10.6,4.2,-0.3
C[C@H](CO)N1C[C@H](C)[C@H](CN(C)CC2CC2)Oc2c(NC(=O)c3ccncc3)cccc2C1=O,0.4,-20.6,0.4
CCN(CC)c1ccc(/C=N/NC(=O)c2ccccc2O)c(O)c1,nt,nt,-9.0
C[C@H]1CN([C@@H](C)CO)C(=O)Cc2cc(NS(=O)(=O)c3cccs3)ccc2O[C@@H]1CN(C)Cc1ccc(-c2ccccc2)cc1,-15.2,56.3*,-1.2
SMILES,INS-1E ATP HTS,T cruzi HTS,A1 apoptosis 2
COC(=O)CCCCCCC(=O)N/N=C/[C@@H](O)[C@@H](O)[C@H](O)[C@H](O)CO,-10.1,-5.6,0.0
C[C@@H]1CN([C@@H](C)CO)C(=O)Cc2cc(N(C)C)ccc2O[C@@H]1CN(C)Cc1ccc(C(F)(F)F)cc1,-5.4,-17.8,1.4
C[C@H]1CN([C@@H](C)CO)C(=O)Cc2cc(NC(=O)Nc3ccc(C(F)(F)F)cc3)ccc2O[C@H]1CN(C)CC1CC1,3.9,9.7,-1.5
C[C@@H]1CCCCO[C@@H](CN(C)Cc2ccc(Cl)c(Cl)c2)[C@H](C)CN([C@H](C)CO)C(=O)c2cc(NC(=O)Nc3ccc4c(c3)OCO4)ccc2O1,nt,nt,1.5
COC(=O)CCCCCCC(=O)N/N=C/c1cn(Cc2ccccc2)c2ccccc12,-0.3,4.8,nt
C[C@H](CO)N1C[C@H](C)[C@H](CN(C)Cc2ccc(C(=O)Nc3ccccc3N)cc2)Oc2c(NS(=O)(=O)c3ccc(Cl)cc3)cccc2C1=O,-6.1,52.8,1.5
C[C@@H]1CN([C@H](C)CO)C(=O)Cc2cc(NS(=O)(=O)c3ccccc3)ccc2O[C@H]1CN(C)Cc1ccc(Oc2ccccc2)cc1,-19.5,40.1,nt
C[C@H]1CN([C@@H](C)CO)C(=O)c2cc(NS(=O)(=O)c3ccc(F)cc3)ccc2O[C@@H]1CN(C)S(=O)(=O)c1ccc(Cl)cc1,0.2,5.2,0.0
C[C@@H]1CN([C@@H](C)CO)C(=O)c2cc(NC(=O)Nc3ccc(F)cc3)ccc2O[C@@H](C)CCCCO[C@H]1CN(C)Cc1ccc(Cl)c(Cl)c1,nt,nt,-0.7
C[C@H]1CCCCO[C@H](CN(C)Cc2ccc3c(c2)OCO3)[C@@H](C)CN([C@@H](C)CO)C(=O)c2cc(NC(=O)Nc3ccc4c(c3)OCO4)ccc2O1,nt,nt,0.8
O=C(CCCCCC(=O)Nc1ccccc1O)N=NC=C1C=CN(O)C=C1,nt,nt,-0.6
C[C@@H]1CN([C@H](C)CO)C(=O)c2cc(NC(=O)Nc3ccc(C(F)(F)F)cc3)ccc2O[C@H]1CN(C)S(=O)(=O)c1ccccc1,-36.8,70.4*,-0.6
C[C@H]1CN([C@@H](C)CO)C(=O)c2cc(NC(=O)Cc3cn(C)c4ccccc34)ccc2O[C@H]1CN(C)S(=O)(=O)c1ccc(Cl)cc1,0.8,66.8*,1.0
C[C@@H]1CN([C@H](C)CO)C(=O)Cc2cc(NC(=O)Nc3ccc(C(F)(F)F)cc3)ccc2O[C@H]1CN(C)Cc1ccccc1,-8.2,72.5*,nt
COc1cc(Br)cc(/C=N/NC(=O)CCCCCCC(=O)O)c1O,12.8,-9.8,-0.5
C[C@H]1CN([C@@H](C)CO)C(=O)Cc2cc(NC(=O)Nc3ccc(C(F)(F)F)cc3)ccc2O[C@H]1CN(C)Cc1ccccc1,-89.4,70.3*,nt
C[C@H](CO)N1C[C@H](C)[C@@H](CN(C)S(=O)(=O)c2ccc(F)cc2)Oc2ccc(NS(=O)(=O)c3ccc(F)cc3)cc2C1=O,nt,-2.9,nt
O=C(NO)c1cccc(C(=O)N/N=C/c2ccc(B(O)O)cc2)c1,-13.8,-15.9,-2.6
C[C@H]1CN([C@@H](C)CO)C(=O)c2cc(NC(=O)Cc3cn(C)c4ccccc34)ccc2O[C@@H]1CN(C)Cc1ccc(-c2ccccc2)cc1,-10.3,74.8*,1.4
C[C@@H]1CN([C@@H](C)CO)C(=O)c2cc(NS(=O)(=O)c3cccs3)ccc2O[C@H]1CN(C)S(=O)(=O)c1ccc(F)cc1,5.0,62.3*,0.5
C[C@H](CO)N1C[C@H](C)[C@@H](CN(C)Cc2ccc3c(c2)OCO3)Oc2c(NS(=O)(=O)c3ccc(Cl)cc3)cccc2C1=O,10.4,57.7*,-0.7
COc1ccc(NC(=O)Nc2ccc3c(c2)C(=O)N([C@H](C)CO)C[C@H](C)[C@H](CN(C)C(=O)Nc2ccc(C(F)(F)F)cc2)OCCCC[C@@H](C)O3)cc1,2.4,54.9,-0.5
O=C(CCCCCCC(=O)Nc1ccccc1O)N/N=C/c1cccc(C(=O)O)c1,-0.8,-19.8,0.3
C[C@H](CO)N1C[C@H](C)[C@H](CN(C)C(=O)NC2CCCCC2)Oc2ncc(-c3ccc(F)cc3)cc2C1=O,nt,-7.7,nt
